Results as given in ChEMBL document CHEMBL4049421, “Design, Synthesis, and Pharmacological Characterization of N-(4-(2 (6,7-Dimethoxy-3,4-dihydroisoquinolin-2(1H)yl)ethyl)phenyl)quinazolin-4-amine Derivatives: Novel Inhibitors Reversing P-Glycoprotein-Mediated Multidrug Resistance” (J Med Chem, 2017).
The source made the active and inactive calls. The rule behind the calls is not given here.

Assays:
[1] = tested on: K562/A02; test: Cytotoxicity against human K562/A02 cells assessed as suppression of cell viability after 48 hrs by MTT assay; format: cell-based; conditions: K562/A02, 48 h
Summary of the method: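 MTT assay on HUVEC, K562 or K562/A02 cells seeded at 1×10^4 cells per well, using serial compound concentrations. Formazan was dissolved in DMSO and read at 490 nm. IC50 was obtained from log dose–response curves, mean ± SD of three independent tests.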

[2] = organism: Homo sapiens; test: Inhibition of P-gp in human K562/A02 cells assessed as potentiation of vinblastine-induced cytotoxicity at 1.0 uM after 48 hrs by MTT assay; format: cell-based
Summary of the method: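 K562/A02 cells were exposed for 48 h to DNR, PTX, VLB or CTX at 0, 0.313–20 μM, with or without modulator at 1.0 μM. Viability was measured by MTT at 490 nm, mean ± SD of three independent tests.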

[3] = organism: Homo sapiens; test: Inhibition of P-gp in human K562/A02 cells assessed as potentiation of doxorubicin-induced cytotoxicity at 1 uM preincubated for 24 hrs followed by compound washout for 24 hrs and subsequent doxorubicin addition measured after 48 hrs by MTT assay; format: cell-based
Summary of the method: (§1)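 K562/A02 cells (1×10^4 cells per well) were preincubated 24 h with modulator (1.0 μM or 5.0 μM) or PBS. Cells were washed 0 or 3 times with medium and held for 0, 6, 12 or 24 h. A DOX concentration series was then added for 48 h, and viability was read by MTT. Triplicate determinations.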

[4] = organism: Homo sapiens; test: Inhibition of P-gp in human K562/A02 cells assessed as accumulation of doxorubicin at 0.1 uM to 5.0 uM after 150 mins by fluorescence spectrophotometric analysis; format: cell-based
Summary of the method: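 K562/A02 cells (4×10^5) were incubated 150 min at 37 °C with 20.0 μM DOX plus modulator at various concentrations, with 0.1% DMSO as negative control. Cells were washed with cold PBS and lysed in HCl/Triton X-100/isopropanol. DOX fluorescence was read at ex 460 / em 587 nm. Mean ± SD, n = 3.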

[5] = organism: Homo sapiens; test: Inhibition of P-gp mediated efflux in human K562/A02 cells assessed as intracellular Rh123 accumulation at 1.0 uM measure up to 90 mins by flow cytometric analysis; format: cell-based
Summary of the method: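 K562/A02 cells were loaded with 5 μM Rh123 for 90 min at 37 °C and washed three times. They were then incubated with or without modulator at 37 °C for 5, 10, 25, 30, 60 and 90 min. Retained Rh123 MFI per 10000 cells was measured by flow cytometry. 0.1% DMSO negative control, n = 3.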

[6] = organism: Homo sapiens; test: Inhibition of ATPase activity in human P-gp membrane fraction at 0.5 uM in presence of ATP after 1 hr by luciferase […]; format: cell membranes
Summary of the method: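 Human P-gp membrane fraction (~25 μg) was incubated with compound at 0.5, 5.0 or 50.0 μM in 0.5% DMSO, with a 100 μM sodium vanadate reference. Reaction was started with 5.0 mM MgATP, 1 h at 37 °C. Remaining ATP was read by luciferase luminescence after 20 min at room temperature, relative to vanadate. n = 3.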

[7] = tested on: Rattus norvegicus; test: AUC(0 to 24 hrs) in Sprague-Dawley rat plasma at 10 mg/kg, po measured after 24 hrs by LC-MS/MS analysis; format: ADME, organism-based; design: dose 10 mg/kg, time < 24 hr, route oral; conditions: in vivo
Summary of the method: (§2)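 Male Sprague-Dawley rats, n = 3 per group, given drug in Tween-80/ethanol/saline (5:10:85, v/v) at 10 mg/kg p.o. or 5 mg/kg i.v. Retro-orbital blood was taken at 5 min to 24 h, and plasma separated at 900g. Samples were spiked with internal standard, methanol-precipitated and quantified by LC-MS/MS. F = (AUCpo/AUCiv)×(dose iv/dose po)×100%.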

[8] = tested on: Rattus norvegicus; test: AUC(0 to infinity) in Sprague-Dawley rat plasma at 5 mg/kg, iv measured after 24 hrs by LC-MS/MS analysis; format: ADME, organism-based; design: dose 5 mg/kg, time infinity, route intravenous; conditions: in vivo; summary of the method: as §2
[9] = Elimination half life in Sprague-Dawley rat plasma at 10 mg/kg, po by LC-MS/MS analysis; format: ADME, organism-based; conditions: read-out: beta t1/2 (converted); summary of the method: as §2
[10] = Elimination half life in Sprague-Dawley rat plasma at 5 mg/kg, iv by LC-MS/MS analysis; format: ADME, organism-based; conditions: read-out: beta t1/2 (converted); summary of the method: as §2
[11] = Cmax in Sprague-Dawley rat at 10 mg/kg, po measured after 24 hrs by LC-MS/MS analysis; format: ADME, organism-based; design: dose 10 mg/kg, route oral; conditions: in vivo; summary of the method: as §2
[12] = organism: Homo sapiens; test: Inhibition of P-gp in human K562/A02 cells assessed as potentiation of doxorubicin-induced cytotoxicity at 1.0 uM preincubated for 24 hrs followed by doxorubicin addition measured after 48 hrs by MTT assay; format: cell-based; summary of the method: as §1
[13] = tested on: Rattus norvegicus; test: Effect on plasma clearance of doxorubicin in Sprague-Dawley rat at 5 mg/kg, iv co-administered with doxorubicin measured after 8 hrs by LC-MS/MS analysis; format: ADME, organism-based; conditions: in vivo
Summary of the method: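 Male SD rats received DOX 10 mg/kg i.v. alone or with modulator 5 mg/kg i.v. Orbital blood was taken at 5 min to 8 h. Plasma DOX was measured by LC-MS/MS with DNR (0.5 μg/mL) as internal standard. Mean ± SD, n = 3.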

COc1cc2c(cc1OC)CN(CCc1ccc(Nc3nc(-c4ccncc4)nc4ccccc34)cc1)CC2
IC50 [1]: 12.8 µM | inhibition [2]: Active | inhibition [3]: Active | inhibition [4]: Active | inhibition [5]: Active | inhibition [6]: Active | AUC [7]: 3130 ng·h/mL | AUC [8]: 1750 ng·h/mL | half-life [9]: 6.2 h | half-life [10]: 5.9 h | Cmax [11]: 761 ng/mL | inhibition [12]: Active | Activity [13]: Non-Toxic
